Laboratory results published in ChEMBL document CHEMBL5576140, “Computational Design of Pore-Forming Peptides with Potent Antimicrobial and Anticancer Activities” (J Med Chem, 2024).

How the values were obtained:
[1] = tested on: Staphylococcus aureus; experiment: Antimicrobial activity against Staphylococcus aureus NE1740 harboring single transposon insertion mutation in staphopain A at 30 uM incubated for 18 hrs relative to control; assay type: functional
Method in brief: (§1)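 CA-MRSA USA300 LAC derivative JE2 and single transposon insertion mutants derived from JE2, each lacking an extracellular protease gene, were exposed to peptides up to 30 μM. The read-out was percent growth inhibition. Peptides were dissolved in PBS, and tests were run in triplicate.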

[2] = tested on: Staphylococcus aureus; experiment: Antimicrobial activity against Staphylococcus aureus NE163 harboring single transposon insertion mutation in aureolysin at 30 uM incubated for 18 hrs relative to control; assay type: functional; method in brief: as §1
[3] = tested on: Staphylococcus aureus; experiment: Antimicrobial activity against Staphylococcus aureus NE1506 harboring single transposon insertion mutation in V8 protease at 30 uM incubated for 18 hrs relative to control; assay type: functional; method in brief: as §1
[4] = tested on: Staphylococcus aureus; experiment: Antimicrobial activity against Staphylococcus aureus NE934 harboring single transposon insertion mutation in staphopain B at 30 uM incubated for 18 hrs relative to control; assay type: functional; method in brief: as §1
[5] = Hemolytic activity against human RBC incubated for 1 hr by microplate reader analysis; assay type: toxicity, cell-based, Erythrocyte; conditions: red blood cells (erythrocytes)
Method in brief: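 Human red blood cells exposed to peptides up to 50 μM; hemolysis measured, IC50 derived where reached.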

[6] = tested on: Staphylococcus carnosus; experiment: Antimicrobial activity against Staphylococcus carnosus CCM 4838T incubated for 24 hrs by broth microdilution assay; assay type: functional
[7] = tested on: Escherichia coli; experiment: Antimicrobial activity against Escherichia coli TOP10 incubated for 24 hrs by broth microdilution assay; assay type: functional
[8] = Toxicity against reconstructed human skin model assessed as irritation at 50 uM incubated for 1 hr followed by compound washout measured after 42 hrs by MTT assay; assay type: tissue-based, Skin of body
Method in brief: (§2)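 Reconstructed human epidermis with stratum corneum, per OECD TG 439 skin irritation guideline. Tissues exposed 1 h to peptide at 50 μM, then 42 h post-treatment incubation. Viability read by MTT. Controls were SDS and melittin.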

[9] = Toxicity against reconstructed human skin model assessed as tissue viability at 50 uM incubated for 1 hr followed by compound washout measured after 42 hrs by MTT assay; assay type: tissue-based, Skin of body; conditions: read-out: Activity; method in brief: as §2
[10] = Stability in simulated pore POPC lipid bilayer membrane; assay type: physicochemical
Method in brief: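 Coarse-grained MD with the "scaled" Martini force field, peptides in POPC membrane, 51 μs. Counts transmembrane peptides at 51 μs. Water beads within 2 nm vertically of membrane centre and peptide–peptide interaction energy averaged over 48–51 μs. Contacts (salt bridge or stacking) scored below 0.8 nm and called stable if present ≥50% of the time.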

[11] = tested on: SUD4; experiment: Anti-cancer activity against human SU-DHL-4 cells incubated for 24 hrs by WST assay; assay type: functional, cell-based; conditions: SU-DHL-4, 24 h

Compound | inhibition at 30 µM [1] | inhibition at 30 µM [2] | inhibition at 30 µM [3] | inhibition at 30 µM [4] | IC50 at 1 h [5] | other results
H-KKKKLKKILKKLFNFINNLDNNLNDIKNNK-NH2 | < 45% | < 45% | < 45% | < 45% | – | –
CC1(C)S[C@@H]2[C@H](NC(=O)[C@H](N)c3ccccc3)C(=O)N2[C@H]1C(=O)O [AMPICILLIN] | – | – | – | – | 0.9 µM | –
H-KKKKAKKAAKKAFQFANQADNQAQDAKQNK-NH2 | < 45% | < 45% | < 45% | < 45% | – | MIC [6]: > 50 µM; MIC [7]: > 50 µM
H-KKKKLKKILKKLFQFIDQLINDLQNIKKKK-NH2 | – | – | – | – | > 50 µM | –
H-KKKKLRRILRRLFQFINQLDNQLQDIKQNK-NH2 | – | – | – | – | 49 µM | –
H-KKKKLKKILKKLFQFINQLDNQLQDIKQNK-OH | – | – | – | – | > 50 µM | –
H-KKKKIKKIIKKIFQFINQIDNQIQDIKQNK-NH2 | < 45% | < 45% | < 45% | < 45% | – | MIC [6]: > 50 µM
H-KKKKLKKILKKLFQFIQQLDQQLQDIKQQK-NH2 | < 45% | < 45% | < 45% | < 45% | > 50 µM | Activity [8]: Non-Toxic; viability at 1 h, 50 µM [9]: 100%
H-RRRRLKKILKKLFQFINQLDNQLQDIRQNR-NH2 | – | – | – | – | 6.9 µM | –
H-KKKKLKKILKKLFQFINQLDNQLQDFKQNK-OH | – | – | – | – | > 50 µM | Stability [10]: Stable
H-KKKKLKKLLKKLFQFLNQLDNQLQDLKQNK-NH2 | < 45% | < 45% | < 45% | < 45% | – | –
CC[C@H](C)[C@H](NC(=O)CN)C(=O)NCC(=O)N[C@@H](C)C(=O)N[C@H](C(=O)N[C@@H](CC(C)C)C(=O)N[C@@H](CCCCN)C(=O)N[C@H](C(=O)N[C@@H](CC(C)C)C(=O)N[C@H](C(=O)N[C@H](C(=O)NCC(=O)N[C@@H](CC(C)C)C(=O)N1CCC[C@H]1C(=O)N[C@@H](C)C(=O)N[C@@H](CC(C)C)C(=O)N[C@H](C(=O)N[C@@H](CO)C(=O)N[C@@H](Cc1c[nH]c2ccccc12)C(=O)N[C@H](C(=O)N[C@@H](CCCCN)C(=O)N[C@@H](CCCNC(=N)N)C(=O)N[C@@H](CCCCN)C(=O)N[C@@H](CCCNC(=N)N)C(=O)N[C@@H](CCC(N)=O)C(=O)N[C@@H](CCC(N)=O)C(N)=O)[C@@H](C)CC)[C@@H](C)CC)[C@@H](C)O)[C@@H](C)O)C(C)C)C(C)C [MELITTIN] | – | – | – | – | – | IC50 [11]: ≤ 5 µM
H-KKKKLKKILKKLFSFISSLDSSLSDIKSSK-NH2 | < 45% | < 45% | < 45% | < 45% | – | Stability [10]: Stable
H-KKKKLKKILKKLFQFINQLENQLQEIKQNK-NH2 | – | – | – | – | > 50 µM | –
H-KKKKVKKVVKKVFQFVNQVDNQVQDVKQNK-NH2 | < 45% | < 45% | < 45% | < 45% | – | MIC [6]: > 50 µM; MIC [7]: > 50 µM
H-KNQNLDDILNQLFQFINQLKNQLQKIKKKK-NH2 | – | – | – | – | – | MIC [7]: > 50 µM
H-KKKKLKKILKKLWQWINQLDNQLQDIKQNK-NH2 | – | – | – | – | > 50 µM | –
H-KKKKMKKMMKKMFQFMNQMDNQMQDMKQNK-NH2 | < 45% | < 45% | < 45% | < 45% | – | MIC [7]: > 50 µM
